Measurements: ChEMBL document CHEMBL4334468, “Exploring Mitochondria-Mediated Intrinsic Apoptosis by New Phytochemical Entities: An Explicit Observation of Cytochrome c Dynamics on Lung and Melanoma Cancer Cells” (J Med Chem, 2019)
Activity calls are given as the source filed them. No cut-off for these calls is given here.

Legend:
A-375 [1] = assay: Cytotoxicity in human A375 cells assessed as reduction in cell viability incubated for 24 hrs by MTT assay; assay type: functional, cell-based; details: Homo sapiens, A-375, 24 h; read-out: IC50
How it was run: (§1)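 MTT viability assay on A375 melanoma, A549 lung adenocarcinoma and WI-38 normal lung fibroblast cells after 24 and 48 h treatment. IC50 values are in µM, expressed as mean ± SD.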

A549 [2] = assay: Cytotoxicity in human A549 cells assessed as reduction in cell viability incubated for 48 hrs by MTT assay; assay type: functional, cell-based; details: Homo sapiens, A549, 48 h; read-out: IC50; how it was run: as §1
A549 [3] = assay: Cytotoxicity in human A549 cells assessed as reduction in cell proliferation at 0.001 to 100 uM incubated for 24 to 48 hrs by BrdU incorporation assay; assay type: functional, cell-based
How it was run: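 BrdU incorporation assay read colorimetrically. Absorbance of the developed colour is proportional to the BrdU incorporated into cells, taken as a measure of proliferation.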

[4] = Antioxidant activity assessed as hydroxyl radical scavenging activity at 1 to 1000 ug/ml incubated for 1 hr; assay type: functional
A549 [5] = assay: Induction of intracellular ROS generation in human A549 cells at 1 uM by DCFDA dye based fluorescence assay relative to control; assay type: functional
How it was run: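 Intracellular ROS in A549 cells was measured with the DCFDA probe over 1-100 µM, with paclitaxel as positive control. Readout is fold change in fluorescence intensity relative to untreated control.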

A-375 [6] = assay: Induction of morphological changes in human A375 cells at 20 uM by phase contrast microscopy; assay type: functional, cell-based
A549 [7] = assay: Suppression of cell number in human A549 cells at 20 uM by phase contrast microscopy; assay type: functional, cell-based
A549 [8] = assay: Induction of morphological changes in human A549 cells assessed as induction of membrane breakage, blebbing and leakage of intracellular components at 1 uM by atomic force microscopy; assay type: functional, cell-based
A-375 [9] = assay: Induction of apoptosis in human A375 cells at 1 uM by APOP assay; assay type: functional, cell-based
A-375 [10] = assay: Induction of apoptosis in human A375 cells assessed as induction of nuclear changes with DNA fragmentation at 1 uM by Hoechst 33342 nuclear staining based assay; assay type: functional, cell-based
How it was run: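 Hoechst 33342 nuclear staining of treated A549 or A375 cells. Nuclear condensation and fragmentation were examined by fluorescence microscopy against untreated control.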

A549 [11] = assay: Induction of apoptosis in human A549 cells assessed as early apoptotic cells level at 1 uM incubated for 24 hrs by FITC-Annexin V staining based assay (reference value: 0.01%); assay type: functional
A549 [12] = assay: Induction of apoptosis in human A549 cells assessed as late apoptotic cells level at 1 uM incubated for 24 hrs by FITC-Annexin V staining based assay (reference value: 0.02%); assay type: functional
A-375 [13] = assay: Induction of apoptosis in human A375 cells at 1 uM incubated for 24 hrs by FITC-Annexin V staining based assay (reference value: 0.03 +/- 0.9%); assay type: functional
A-375 [14] = assay: Induction of apoptosis in human A375 cells at 1 uM by TUNEL assay; assay type: functional, cell-based
A549 [15] = assay: Antimetastatic activity in human A549 cells assessed as reduction in cell invasion at 10 nM by crystal violet staining based transwell chamber assay; assay type: functional
How it was run: (§2)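 Invasion was measured in a transwell chamber, with cells moving across Matrigel toward the lower chamber. Invaded cells were imaged and quantified against untreated control.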

A-375 [16] = assay: Antimetastatic activity in human A375 cells assessed as reduction in cell invasion at 10 nM by crystal violet staining based transwell chamber assay; assay type: functional; how it was run: as §2
A-375 [17] = assay: Antimetastatic activity in human A375 cells assessed as reduction in cell migration at 10 nM by crystal violet staining based transwell chamber assay; assay type: functional
How it was run: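 Transwell chamber migration assay. Cells migrating to the lower side were imaged and quantified against untreated control.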

A549 [18] = assay: Induction of cell cycle arrest in human A549 cells assessed as accumulation at G0/G1 phase at 10 nM by propodium iodide staining based flow cytometric analysis (reference value: 68%); assay type: functional
How it was run: (§3)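 DNA was stained with propidium iodide and analysed by flow cytometry. Histograms give the fraction of cells in G0/G1, S and G2/M phases.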

A549 [19] = assay: Induction of cell cycle arrest in human A549 cells assessed as accumulation at G2/M phase at 10 nM by propodium iodide staining based flow cytometric analysis (reference value: 7%); assay type: functional; how it was run: as §3
A-375 [20] = assay: Induction of cell cycle arrest in human A375 cells assessed as accumulation at S phase at 10 nM by propodium iodide staining based flow cytometric analysis; assay type: functional; how it was run: as §3
A-375 [21] = assay: Induction of cell cycle arrest in human A375 cells assessed as accumulation at G2/M phase at 10 nM by propodium iodide staining based flow cytometric analysis; assay type: functional; how it was run: as §3
A549 [22] = assay: Induction of mitochondrial membrane potential changes in human A549 cells at 1 uM by JC1 staining based fluorimetry; assay type: functional, cell-based
How it was run: (§4)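 Mitochondrial membrane potential was assessed with the ratiometric dye JC1. Depolarization appears as lower red and higher green fluorescence, and the red/green intensity ratio was quantified.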

A-375 [23] = assay: Induction of mitochondrial membrane potential changes in human A375 cells at 1 uM by JC1 staining based fluorimetry; assay type: functional, cell-based; how it was run: as §4
A549 [24] = assay: Inhibition of mitochondrial membrane potential in human A549 cells at 1 uM by TMRE staining based assay; assay type: functional, cell-based
A-375 [25] = assay: Inhibition of mitochondrial membrane potential in human A375 cells at 1 uM by TMRE staining based assay; assay type: functional, cell-based
A549 [26] = assay: Induction of apoptosis in human A549 cells assessed as increase in caspase-9 levels at 1 uM incubated for 12 hrs by spectrofluorometry; assay type: functional, cell-based
A549 [27] = assay: Induction of apoptosis in human A549 cells assessed as increase in caspase-8 levels at 1 uM incubated for 12 hrs by spectrofluorometry; assay type: functional, cell-based
A-375 [28] = assay: Induction of apoptosis in human A375 cells assessed as increase in caspase-8 levels at 1 uM incubated for 12 hrs by spectrofluorometry; assay type: functional, cell-based
A-375 [29] = assay: Induction of apoptosis in human A375 cells assessed as increase in caspase-2 levels at 1 uM incubated for 12 hrs by spectrofluorometry; assay type: functional, cell-based
A549 [30] = assay: Induction of apoptosis in human A549 cells assessed as cytochrome-c release after 3 to 4 hrs by Raman spectral imaging analysis; assay type: functional, cell-based
A549 [31] = assay: Induction of apoptosis in human A549 cells assessed as cytochrome-c release after 6 to 8 hrs by Raman spectral imaging analysis; assay type: functional, cell-based
A-375 [32] = assay: Induction of apoptosis in human A375 cells assessed as cytochrome-c release after 6 to 8 hrs by Raman spectral imaging analysis; assay type: functional, cell-based
A-375 [33] = assay: Induction of DNA damage in human A375 cells after 4 hrs by Raman spectral imaging analysis; assay type: functional, cell-based
A549 [34] = assay: Induction of DNA damage in human A549 cells by SERS spectral analysis; assay type: functional, cell-based
A-375 [35] = assay: Induction of DNA fragmentation in human A375 cells after 4 hrs by agarose gel electrophoresis; assay type: functional, cell-based
A549 [36] = assay: Induction of GSH depletion in human A549 cells by fluorimetry; assay type: functional, cell-based
A-375 [37] = assay: Induction of GSH depletion in human A375 cells by fluorimetry; assay type: functional, cell-based
A-375 [38] = assay: Induction of apoptosis in human A375 cells assessed as cytochrome-c release after 4 to 12 hrs by spectrophotometry; assay type: functional, cell-based
A549 [39] = assay: Induction of apoptosis related protein expression in human A549 cells assessed as increase in HSP60 expression at 20 uM incubated for 12 hrs by apoptosis antibody array; assay type: functional, cell-based

COc1cc(C2Oc3cc(-c4cc(=O)c5c(O)cc(O)cc5o4)ccc3OC2/C=C2\C(=O)ON=C2c2ccc(Cl)cc2)ccc1O (centres undefined)
IC50 (A-375 [1]): 1200 nM
IC50 (A549 [2]): 1200 nM
Activity (A549 [3]): Active
Activity [4]: Dose-dependent effect
fold change (FC) (A549 [5]): >3
Activity (A-375 [6]): Active
Activity (A549 [7]): Active
Activity (A549 [8]): Active
Activity (A-375 [9]): Active
Activity (A-375 [10]): Active
Activity (A549 [11]): 9%
Activity (A549 [12]): 38%
Activity (A-375 [13]): 39%
Activity (A-375 [14]): Active
Activity (A549 [15]): Active
Activity (A-375 [16]): Active
Activity (A-375 [17]): Active
Activity (A549 [18]): 31%
Activity (A549 [19]): 29%
Activity (A-375 [20]): Active
Activity (A-375 [21]): Active
Activity (A549 [22]): Active
Activity (A-375 [23]): Active
inhibition (A549 [24]): Active
inhibition (A-375 [25]): Active
Activity (A549 [26]): Active
Activity (A549 [27]): inactive
Activity (A-375 [28]): inactive
Activity (A-375 [29]): Active
Activity (A549 [30]): Active
Activity (A549 [31]): Active
Activity (A-375 [32]): Active
Activity (A-375 [33]): Active
Activity (A549 [34]): Active
Activity (A-375 [35]): Active
Activity (A549 [36]): Active
Activity (A-375 [37]): Active
Activity (A-375 [38]): Active
Activity (A549 [39]): Active
